# In the library only some 2.7% were active in any assay of this set; here they are far more common.
# HNF4A DNA FP: change in binding of human HNF4 alpha to DNA. AID 1224865. activity change, % at 10 µM. HNF4a-FITC DNA binding, fluorescence polarization, 1 h. P41235. 0.3% of 360,000 active; in the data active = activity change above about 30%, passing the limit was not always enough
# CSN deneddyl inh: blocks human CSN-mediated cullin deneddylation | Purified CSN, SCF-Nedd8-OG deneddylation, fluorescence polarization | 0.38% of 360,000 active | AID 651999 | inhibition, % at 12.5 µM;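 active = pattern-corrected inhibition above about 35%, with an unprinted fluorescence ratio check between 0.5 and 1.5, limit read from the data, passing the limit was not always enough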;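 note: 0% = enzyme with substrate and 100% = substrate without enzyme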
#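 Test system: purified human Csn5 enzyme expressed in HEK293T cells. Amount: 0.24 nM enzyme. Reagent: SCFSkp2-Nedd8OG substrate at 10 nM final. Schedule: 90 min incubation of compound, enzyme and substrate at room temperature. Detection: fluorescence polarization. Read-out: % inhibition of substrate cleavage by Csn5.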
# NadD inh: NadD (S. aureus) enzyme inhibition | purified NadD enzyme, colorimetric absorbance read-out | inhibition, % at 20 µM | 0.78% of 360,000 active | AID 602399; in the data active = inhibition above about 26%
# Rpn11 inh: inhibitors of human proteasome Rpn11. O00487. human 26S proteasome, Ub4-pepOG fluorescence polarization; 20S core pre-blocked with epoxomicin. inhibition, % at 20 µM. 0.59% of 360,000 active. AID 588493;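 active = inhibition at 20 µM, scaled to each plate's controls, above about 33%, limit read from the data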
# PP1 counter: blocks human PP1-alpha phosphatase, a PP5 counter-screen. P62136. purified PP1alpha, OMFP fluorescence. inhibition, % at 6.7 µM. 0.9% of 320,000 active. AID 2235;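 active = inhibition above the mean inhibition of all tested compounds plus 3 SD, computed separately for each screening campaign, cut at about 15% in these data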
# Target sequence (P62136 whole entry, looked up): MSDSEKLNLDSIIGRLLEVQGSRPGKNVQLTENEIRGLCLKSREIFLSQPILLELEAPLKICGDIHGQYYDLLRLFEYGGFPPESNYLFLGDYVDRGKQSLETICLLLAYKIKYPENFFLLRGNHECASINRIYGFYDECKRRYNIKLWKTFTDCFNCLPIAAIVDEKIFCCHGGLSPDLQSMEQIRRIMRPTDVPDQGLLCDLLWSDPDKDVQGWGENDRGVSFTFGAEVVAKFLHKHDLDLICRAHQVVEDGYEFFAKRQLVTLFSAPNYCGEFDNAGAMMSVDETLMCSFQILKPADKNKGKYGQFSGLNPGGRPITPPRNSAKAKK
# TPT1 inh: C. albicans TPT1 enzyme inhibition; recombinant caTPT1, FP RNA substrate dephosphorylation; inhibition, % at 5 µM; 0.81% of 300,000 active; AID 1962;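 active = inhibition above the mean of all tested compounds plus 3 SD, set per screening campaign, cut at about 24% in these data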;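 note: plate controls were DMSO alone for no effect and ferristatin control at 100 nM for full effect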
# NadD inh conf: NadD (S. aureus) inhibition, single concentration confirmation | shares compounds with NadD inh | purified S. aureus NadD, colorimetric enzyme assay | inhibition, % at 20 µM | 13% of 2,000 active; in the data active = inhibition mostly above about 42%, no sharp cut-off; inactive = mostly below about 42%
# The depositor's hits bear a star; nt = no result shown; ! = not active in a repeat.
SMILES,HNF4A DNA FP,CSN deneddyl inh,NadD inh,Rpn11 inh,PP1 counter,TPT1 inh,NadD inh conf
N#CC1=C(N)N=C(SCc2ccccc2)C(C(N)=O)C12CCCCC2 (centres undefined),2,-2,2,-11,3,3,nt
Cc1nnc(SCC(=O)Nc2nsc(-c3ccccc3)n2)s1,-2,6,-8,0,0,-5,nt
Cc1ccc(S(=O)(=O)/N=C2\C=C(Nc3ccc(O)cc3)C(=O)c3ccccc32)cc1,-1,4,6,5,nt,nt,nt
Cc1ccc(S(=O)(=O)N2CCN(c3ncnc4scc(-c5ccc(F)cc5)c34)CC2)cc1,5,-5,37*,5,2,1,14
Cc1cc2nc(-c3ccc(SCC(=O)Nc4ccc5c(c4)OCCO5)nc3)[nH]c2cc1C,2,6,30*,16,5,11,20
COc1ccc(/C=N/NC(=O)c2ccc(CN3c4cccc5cccc(c45)S3(=O)=O)cc2)cc1,2,1,31*,3,14,-5,33
O=C(O)CSc1c2c(nc3cc(C(=O)Nc4cccc(C(F)(F)F)c4)ccc13)CCC2,-11,5,34*,1,6,0,31
Cc1ccc(-n2c(N)c(S(=O)(=O)c3ccccc3)c3nc4ccccc4nc32)cc1,-1,-2,4,10,-3,-1,nt
CCCCC1=CC2=CC(=O)C(C)(OC(=O)c3cccs3)C(=O)C2=CO1 (centres undefined),16,23,32*,22,7,11,47*
COc1ccc(-c2cc(C(=O)N(C)Cc3ccc(F)cc3)c3ccccc3n2)cc1OC,1,3,4,-8,0,0,nt
O=C(Nc1nnc(-c2ccc3c(c2)OCCO3)o1)c1ccc(Cc2ccccc2)cc1,0,8,48*,9,7,1,8
Cc1cc(C)c(Nc2n[nH]c(=S)s2)cc1C,-1,3,44*,-8,nt,nt,46
O=C(c1ccco1)N1N=C(c2ccco2)CC1c1ccc(Cl)cc1Cl (centres undefined),4,4,31*,19,0,nt,0
N#CC1=C2SCN(Cc3ccco3)CN2C(=O)CC1c1cccc2ccccc12 (centres undefined),1,9,31*,10,-2,3,9
Cc1ccc(N2CC(C(=O)Nc3nnc(SCC(=O)Nc4cc(C)on4)s3)CC2=O)cc1 (centres undefined),-1,-1,39*,1,-1,2,2
CC(C)c1ccc(/C=N/NC(=O)c2ccc(-n3cnnn3)cc2)cc1,2,2,-3,-2,nt,nt,nt
O=C(O)Cc1sc(N/N=C\c2ccccc2)nc1-c1ccccc1,3,18,47*,32,9,17,55*
CC(=O)c1ccc(N/C=C\C(=O)c2ccc(C)cc2)cc1,5,-4,-3,0,2,6,nt
COC(=O)c1ccc2c(c1)N(Cc1nc(-c3ccc(Cl)cc3)oc1C)C(=O)C1CCCN21 (centres undefined),27,-1,45*,30,16*,4,19
CCOc1ccc(S(=O)(=O)N2CCC(C(=O)NC3CCCCC3)CC2)cc1,3,-1,-6,-3,-2,-1,nt
O=C(COc1ccccc1)NN1C(=O)CSC1=S,-1,8,1,3,-3,3,nt
Cc1nc(N)[nH]c(=O)c1CCCNc1ccc([N+](=O)[O-])cc1,0,1,-1,-5,nt,nt,nt
O=C(CSc1nnc2c3ccccc3c3ccccc3c2n1)Nc1ccccc1F,5,2,42*,1,-8,-5,3
CCSc1ccc(-c2nn(-c3ccccc3)cc2/C=C(/C#N)C(=O)NCCCOC)cc1,1,-2,-6,8,-2,0,nt
COC(=O)/C=C1\S/C(=N/NC(=O)c2ccccc2)NC1=O,-2,3,4,6,1,-2,nt
SMILES,HNF4A DNA FP,CSN deneddyl inh,NadD inh,Rpn11 inh,PP1 counter,TPT1 inh,NadD inh conf
Cc1ccc(C(=O)N[C@H](C(=O)Nc2ccc(N3CCOCC3)cc2)C(C)C)cc1,-5,0,2,-4,nt,nt,nt
CC[C@]12c3[nH]c4cc(-c5ccco5)ccc4c3CCN1C(=O)[C@@H](CC(=O)NCC13CC4CC(CC(C4)C1)C3)C[C@@H]2C(=O)N1CCN(C(=O)c2ccco2)CC1,6,11,40*,33,nt,nt,20
C[c-]1[c-](C)[c-](C)[c-](C)[c-]1C.[Fe].c1cc2nccc(N3CCCC3)[c-]2c1 (centres undefined),-43,-20,75*,-106,0,-5,32*!
NS(=O)(=O)c1ccc(CCNC(=O)CCCCCn2c(=S)[nH]c3ccc(Br)cc3c2=O)cc1,2,5,31*,7,7,-1,37
Nc1c(S(=O)(=O)c2ccccc2)c2nc3ccccc3nc2n1/N=C/c1ccco1,14,22,37*,29,-2,17,4
CCCN1C(=O)c2ccccc2NC1c1ccc(O)c(OCC)c1 (centres undefined),-1,-5,-8,10,-2,0,nt
C#CCn1c(=NC(=O)c2ccccc2[N+](=O)[O-])sc2cc(S(C)(=O)=O)ccc21,0,-6,1,-8,-3,5,nt
O=C(O)CCN1C(=O)/C(=C\c2ccncc2)SC1=S,-6,-2,-3,7,2,0,nt
Cc1sc2ncnc(Sc3nnnn3-c3ccc(Cl)cc3)c2c1C,0,4,2,5,0,-2,nt
O=C(Nc1ccc(COc2ccccc2)cc1)Nc1cccc(C(=O)O)c1,2,0,-4,3,0,0,nt
Cc1cc(C)n(-c2cc(N3CCN(S(=O)(=O)c4ccc5ccccc5c4)CC3)ccc2[N+](=O)[O-])n1,0,4,50*,4,10,-1,41
O=C(N/N=C/c1ccc2c(c1)OCO2)c1ccc(Cl)cc1Cl,2,1,-7,6,2,-2,nt
O=Cc1ccc(F)c([B-](F)(F)F)c1,2,2,-4,-7,nt,nt,nt
COc1ccc(-n2c(SCC(=O)N3CCOCC3)nc3ccccc3c2=O)cc1,0,-4,-2,-6,-1,2,nt
COc1cccc(C(=O)Oc2ccc(/C=N/Nc3ccc(C(=O)O)cc3)cc2OC)c1,-6,4,5,1,2,0,nt
O=C(CN1C(=O)COc2ccccc21)N1CCCc2ccccc21,-2,6,-6,-1,-1,-2,nt
CC(C)C[C@@H](CN1CCC[C@H]1CN1C(=O)C(=O)NC[C@@H]1Cc1ccc(O)cc1)N1C[C@H](Cc2ccccc2)N(CC2CCCCCC2)C(=O)C1=O,-2,-3,38*,nt,nt,nt,32

# Screening results (PubChem BioAssay)
